According to ChEMBL document CHEMBL1165965, “Synthesis and structure-activity relationships of 1,2,3,4-tetrahydropyrido[2,3-b]pyrazines as potent and selective inhibitors of the anaplastic lymphoma kinase” (Bioorg Med Chem, 2010):

Tests used:
[1] = target: T1, Serine/threonine-protein kinase MAK (Homo sapiens) (UniProt P20794); assay: Inhibition of MAK at 1 uM
T1 sequence (whole entry): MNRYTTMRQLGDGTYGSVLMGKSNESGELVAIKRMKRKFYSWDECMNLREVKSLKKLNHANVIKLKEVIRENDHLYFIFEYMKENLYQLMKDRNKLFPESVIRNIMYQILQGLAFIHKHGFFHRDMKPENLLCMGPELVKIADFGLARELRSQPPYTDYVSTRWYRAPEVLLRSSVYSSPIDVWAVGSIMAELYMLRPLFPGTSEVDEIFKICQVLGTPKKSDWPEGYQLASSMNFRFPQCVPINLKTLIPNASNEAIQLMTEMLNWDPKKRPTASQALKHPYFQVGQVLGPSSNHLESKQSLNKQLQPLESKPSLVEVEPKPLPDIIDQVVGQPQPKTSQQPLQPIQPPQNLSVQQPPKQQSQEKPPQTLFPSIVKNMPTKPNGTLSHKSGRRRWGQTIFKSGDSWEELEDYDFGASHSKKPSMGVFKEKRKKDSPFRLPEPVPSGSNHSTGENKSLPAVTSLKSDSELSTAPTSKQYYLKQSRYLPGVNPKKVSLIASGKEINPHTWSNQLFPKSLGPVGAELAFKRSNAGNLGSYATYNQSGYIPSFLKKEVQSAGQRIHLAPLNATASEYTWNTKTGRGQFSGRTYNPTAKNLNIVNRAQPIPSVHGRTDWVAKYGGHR

[2] = target: T2, MAP kinase-activated protein kinase 5 (Homo sapiens) (UniProt Q8IW41); assay: Inhibition of MAPKAPK5 at 1 uM
T2 sequence (whole entry): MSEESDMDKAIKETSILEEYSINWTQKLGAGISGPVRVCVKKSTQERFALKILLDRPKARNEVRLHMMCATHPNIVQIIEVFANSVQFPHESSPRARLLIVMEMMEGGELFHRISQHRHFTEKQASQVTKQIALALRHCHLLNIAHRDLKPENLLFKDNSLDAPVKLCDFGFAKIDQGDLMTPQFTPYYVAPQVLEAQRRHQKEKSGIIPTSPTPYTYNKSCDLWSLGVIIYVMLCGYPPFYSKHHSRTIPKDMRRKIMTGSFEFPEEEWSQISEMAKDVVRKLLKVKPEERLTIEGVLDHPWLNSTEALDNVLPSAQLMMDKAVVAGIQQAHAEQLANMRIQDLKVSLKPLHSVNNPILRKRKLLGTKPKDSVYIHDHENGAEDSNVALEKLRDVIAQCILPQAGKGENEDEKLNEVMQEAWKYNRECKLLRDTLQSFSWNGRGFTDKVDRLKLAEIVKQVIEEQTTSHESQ

[3] = target: Serine/threonine-protein kinase B-raf (Homo sapiens) (UniProt P15056); assay: Inhibition of BRAF at 1 uM
Chain of Serine/threonine-protein kinase B-raf (Homo sapiens) (P15056 whole entry): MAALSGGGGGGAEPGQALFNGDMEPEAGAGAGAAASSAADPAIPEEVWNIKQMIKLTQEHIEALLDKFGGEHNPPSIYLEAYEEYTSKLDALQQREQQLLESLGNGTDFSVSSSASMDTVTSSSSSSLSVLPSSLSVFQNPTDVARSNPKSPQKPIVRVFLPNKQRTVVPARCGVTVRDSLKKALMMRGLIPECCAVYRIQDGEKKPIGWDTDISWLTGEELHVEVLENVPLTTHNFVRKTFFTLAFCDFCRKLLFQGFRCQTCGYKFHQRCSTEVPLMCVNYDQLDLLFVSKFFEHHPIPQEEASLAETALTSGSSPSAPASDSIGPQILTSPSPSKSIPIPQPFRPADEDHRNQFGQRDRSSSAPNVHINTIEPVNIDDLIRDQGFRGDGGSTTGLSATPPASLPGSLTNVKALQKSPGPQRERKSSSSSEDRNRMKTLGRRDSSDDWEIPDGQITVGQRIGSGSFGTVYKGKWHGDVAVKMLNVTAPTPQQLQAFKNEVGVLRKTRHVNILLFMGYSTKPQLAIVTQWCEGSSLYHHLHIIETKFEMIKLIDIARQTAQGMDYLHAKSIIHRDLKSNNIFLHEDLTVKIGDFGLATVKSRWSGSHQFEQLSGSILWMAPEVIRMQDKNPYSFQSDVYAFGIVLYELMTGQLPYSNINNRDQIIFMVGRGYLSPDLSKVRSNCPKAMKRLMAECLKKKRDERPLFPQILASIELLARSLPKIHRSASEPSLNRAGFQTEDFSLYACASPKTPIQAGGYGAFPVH
Outline: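 Ambit KINOMEscan screen at a single concentration across a 250–400 kinase panel, recorded as percent inhibition. Selectivity was expressed as S(90), the fraction of kinases inhibited >90%.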

[4] = target: Non-receptor tyrosine-protein kinase TYK2 (Homo sapiens) (UniProt P29597); assay: Inhibition of TYK2 JH2 pseudokinase domain at 1 uM
Chain of Non-receptor tyrosine-protein kinase TYK2 (Homo sapiens) (P29597 whole entry, the tested form may be a part): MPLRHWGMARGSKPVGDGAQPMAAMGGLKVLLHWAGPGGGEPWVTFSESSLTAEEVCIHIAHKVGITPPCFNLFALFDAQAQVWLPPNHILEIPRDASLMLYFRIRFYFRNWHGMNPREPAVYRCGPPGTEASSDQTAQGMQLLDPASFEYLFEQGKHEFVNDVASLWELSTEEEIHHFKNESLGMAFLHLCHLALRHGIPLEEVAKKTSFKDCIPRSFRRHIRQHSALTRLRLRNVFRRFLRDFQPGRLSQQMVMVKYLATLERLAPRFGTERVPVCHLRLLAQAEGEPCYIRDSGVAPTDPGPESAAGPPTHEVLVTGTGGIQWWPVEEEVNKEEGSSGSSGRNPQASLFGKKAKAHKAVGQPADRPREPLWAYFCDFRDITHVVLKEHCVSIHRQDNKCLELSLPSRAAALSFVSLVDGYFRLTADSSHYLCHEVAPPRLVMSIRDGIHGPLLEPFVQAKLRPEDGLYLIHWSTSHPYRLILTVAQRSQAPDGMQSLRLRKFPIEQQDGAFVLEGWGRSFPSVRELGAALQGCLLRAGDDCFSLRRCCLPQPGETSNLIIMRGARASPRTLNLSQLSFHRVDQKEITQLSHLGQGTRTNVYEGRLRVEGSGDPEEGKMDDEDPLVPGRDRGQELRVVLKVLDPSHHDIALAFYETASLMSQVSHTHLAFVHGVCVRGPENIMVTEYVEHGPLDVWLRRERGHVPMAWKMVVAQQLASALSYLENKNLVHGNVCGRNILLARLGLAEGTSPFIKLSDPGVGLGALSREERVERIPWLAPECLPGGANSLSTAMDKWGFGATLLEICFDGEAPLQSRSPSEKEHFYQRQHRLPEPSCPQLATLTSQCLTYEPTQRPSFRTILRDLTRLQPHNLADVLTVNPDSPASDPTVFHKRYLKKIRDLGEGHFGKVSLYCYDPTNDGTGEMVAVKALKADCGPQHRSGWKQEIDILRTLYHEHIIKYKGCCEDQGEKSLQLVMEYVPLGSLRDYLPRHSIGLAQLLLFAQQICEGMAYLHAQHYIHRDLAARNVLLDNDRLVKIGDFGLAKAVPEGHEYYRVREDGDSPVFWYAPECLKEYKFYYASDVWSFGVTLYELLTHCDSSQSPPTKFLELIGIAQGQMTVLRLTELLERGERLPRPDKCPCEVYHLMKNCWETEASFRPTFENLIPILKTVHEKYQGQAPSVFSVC

[5] = target: Dual specificity testis-specific protein kinase 1 (Homo sapiens) (UniProt Q15569); assay: Inhibition of TESK1 at 1 uM
Chain of Dual specificity testis-specific protein kinase 1 (Homo sapiens) (Q15569 whole entry, looked up): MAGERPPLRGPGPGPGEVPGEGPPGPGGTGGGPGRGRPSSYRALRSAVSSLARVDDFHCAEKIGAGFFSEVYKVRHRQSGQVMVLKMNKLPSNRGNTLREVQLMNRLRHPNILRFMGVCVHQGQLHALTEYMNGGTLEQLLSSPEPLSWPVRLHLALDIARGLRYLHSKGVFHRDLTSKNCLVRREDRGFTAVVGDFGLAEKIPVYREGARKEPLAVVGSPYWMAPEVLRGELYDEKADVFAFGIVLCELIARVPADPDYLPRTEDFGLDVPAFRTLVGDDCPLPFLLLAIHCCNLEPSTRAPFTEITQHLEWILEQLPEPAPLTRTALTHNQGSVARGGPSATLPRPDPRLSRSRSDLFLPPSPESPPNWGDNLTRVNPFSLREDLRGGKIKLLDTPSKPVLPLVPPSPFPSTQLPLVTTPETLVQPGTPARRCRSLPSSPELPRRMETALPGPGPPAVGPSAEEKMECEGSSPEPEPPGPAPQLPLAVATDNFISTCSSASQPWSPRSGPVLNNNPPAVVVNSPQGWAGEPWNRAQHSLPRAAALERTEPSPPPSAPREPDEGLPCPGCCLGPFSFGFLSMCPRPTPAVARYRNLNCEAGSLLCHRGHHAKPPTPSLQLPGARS

[6] = target: T3, Dual specificity protein kinase TTK (Homo sapiens) (UniProt P33981); assay: Inhibition of TTK at 1 uM
T3 sequence (whole entry): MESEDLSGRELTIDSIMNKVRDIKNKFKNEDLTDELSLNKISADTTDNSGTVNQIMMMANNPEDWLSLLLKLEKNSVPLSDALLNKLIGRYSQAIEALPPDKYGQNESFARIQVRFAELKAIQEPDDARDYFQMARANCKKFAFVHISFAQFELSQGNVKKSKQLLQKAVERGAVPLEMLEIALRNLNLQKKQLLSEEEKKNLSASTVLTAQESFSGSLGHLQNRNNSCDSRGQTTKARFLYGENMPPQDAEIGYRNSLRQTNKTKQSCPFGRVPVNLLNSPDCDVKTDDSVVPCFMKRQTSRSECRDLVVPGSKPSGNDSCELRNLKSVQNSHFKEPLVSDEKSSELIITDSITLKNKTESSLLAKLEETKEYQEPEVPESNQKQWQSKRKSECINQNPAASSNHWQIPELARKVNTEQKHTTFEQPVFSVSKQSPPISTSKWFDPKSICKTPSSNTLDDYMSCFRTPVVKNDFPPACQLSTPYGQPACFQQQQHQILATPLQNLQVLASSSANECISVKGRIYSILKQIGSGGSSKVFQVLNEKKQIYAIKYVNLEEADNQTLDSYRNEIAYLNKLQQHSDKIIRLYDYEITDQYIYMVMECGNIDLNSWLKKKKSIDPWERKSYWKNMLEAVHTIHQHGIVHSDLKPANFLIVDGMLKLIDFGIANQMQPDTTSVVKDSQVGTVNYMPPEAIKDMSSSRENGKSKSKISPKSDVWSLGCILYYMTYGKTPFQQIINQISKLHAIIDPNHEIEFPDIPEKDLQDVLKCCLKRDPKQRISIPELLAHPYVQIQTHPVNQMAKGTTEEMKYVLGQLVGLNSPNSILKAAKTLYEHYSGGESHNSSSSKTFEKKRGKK

[7] = target: Serine/threonine-protein kinase 32B (Homo sapiens) (UniProt Q9NY57); assay: Inhibition of YANK2 at 1 uM
Chain of Serine/threonine-protein kinase 32B (Homo sapiens) (Q9NY57 whole entry): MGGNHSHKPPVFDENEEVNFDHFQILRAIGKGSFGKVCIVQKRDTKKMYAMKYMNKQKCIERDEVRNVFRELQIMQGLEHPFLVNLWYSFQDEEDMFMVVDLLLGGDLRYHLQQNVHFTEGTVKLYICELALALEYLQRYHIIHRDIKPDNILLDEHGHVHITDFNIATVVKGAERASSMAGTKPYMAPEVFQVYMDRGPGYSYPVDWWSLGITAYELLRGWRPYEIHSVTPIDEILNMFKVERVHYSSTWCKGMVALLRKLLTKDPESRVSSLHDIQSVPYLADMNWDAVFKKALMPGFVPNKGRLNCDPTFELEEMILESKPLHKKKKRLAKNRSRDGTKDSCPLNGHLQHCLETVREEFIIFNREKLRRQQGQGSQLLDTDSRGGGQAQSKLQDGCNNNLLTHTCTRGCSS

Compound	inhibition [1]	inhibition [2]	inhibition [3]	inhibition [4]	inhibition [5]	inhibition [6]	inhibition [7]
CN1CCN(c2ccc(-c3cnc4c(c3)N(Cc3cc(F)ccc3F)CCN4)cn2)CC1	< 50%	< 50%	< 50%	< 50%	< 50%	< 50%	< 50%
CN1CCN(c2ccc(-c3cnc4c(c3)N(Cc3cc(Cl)ccc3Cl)CCN4)cn2)CC1	< 50%	< 50%	< 50%	< 50%	< 50%	< 50%	< 50%
CN1CCN(c2ccc(-c3cnc4c(c3)N(Cc3c(F)ccc(F)c3Cl)CCN4)cn2)CC1	< 50%	< 50%	< 50%	< 50%	< 50%	< 50%	< 50%
FC(F)(F)c1ccc(Cl)cc1CN1CCNc2ncc(-c3ccnc(N4CCNCC4)c3)cc21	< 50%	< 50%	< 50%	< 50%	< 50%	< 50%	< 50%

Results, then the molecule that gave them:

inhibition [1]	inhibition [2]	inhibition [3]	inhibition [4]	inhibition [5]	inhibition [6]	inhibition [7]	Compound
< 50%	< 50%	< 50%	< 50%	< 50%	< 50%	< 50%	CC(=O)N1CCN(c2cc(-c3cnc4c(c3)N(Cc3cc(Cl)ccc3C(F)(F)F)CCN4)ccn2)CC1
–	–	< 50%	–	< 50%	< 50%	< 50%	O=C(O)c1ccc(-c2cnc3c(c2)N(Cc2cc(Cl)ccc2C(F)(F)F)CCN3)cc1
–	–	< 50%	–	< 50%	< 50%	< 50%	O=C(c1ccc(-c2cnc3c(c2)N(Cc2cc(Cl)ccc2C(F)(F)F)CCN3)cc1)N1CCCCC1
< 50%	< 50%	< 50%	< 50%	< 50%	< 50%	< 50%	CN1CCN(c2ccc(-c3cnc4c(c3)N(Cc3cc(Cl)ccc3C(F)(F)F)CCN4)cn2)CC1
–	–	< 50%	–	< 50%	< 50%	< 50%	COC1CCN(C(=O)c2ccc(-c3cnc4c(c3)N(Cc3cc(Cl)ccc3C(F)(F)F)CCN4)cc2)CC1
–	–	< 50%	–	88.5%	< 50%	< 50%	O=C(c1ccc(-c2cnc3c(c2)N(Cc2cc(Cl)ccc2C(F)(F)F)CCN3)cc1)N1CCC(N2CCCC2)CC1
